How the values were obtained:
[1] = target: T1, P2Y purinoceptor 14 (Homo sapiens, UniProt Q15391); test: Displacement of fluorescent tracer 4-(4-(1-(4-(1-(6-(3-carboxylato-4-(3-iminio-3H-xanthen-9-yl)benzamido)hexyl)-4,5-dihydro-1H-pyrrol-3-yl)butyl)piperidin-1-ium-4-yl)phenyl)-7-(4-(trifluoromethyl)phenyl)-2-naphthoate from human P2Y14R stably expressed in CHO cells assessed as inhibition constant by flow cytometry; type: cell-based
T1 sequence (Q15391 whole entry): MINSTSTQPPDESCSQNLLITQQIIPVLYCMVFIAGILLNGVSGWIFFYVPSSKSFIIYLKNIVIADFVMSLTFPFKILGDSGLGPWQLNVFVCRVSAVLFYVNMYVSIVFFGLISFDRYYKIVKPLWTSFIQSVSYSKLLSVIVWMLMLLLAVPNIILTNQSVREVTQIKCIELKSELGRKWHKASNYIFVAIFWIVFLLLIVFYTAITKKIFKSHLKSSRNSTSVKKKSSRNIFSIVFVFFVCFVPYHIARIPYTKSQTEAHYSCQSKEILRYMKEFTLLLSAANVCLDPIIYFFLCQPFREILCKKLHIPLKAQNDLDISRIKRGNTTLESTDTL
Outline: (§1)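 Whole-cell competitive binding: CHO cells expressing hP2Y14R (or HEK-293 cells expressing mP2Y14R) incubated with AlexaFluor488-labelled antagonist tracer at 20 nM.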

[2] = target: T1, P2Y purinoceptor 14; test: Displacement of fluorescent tracer 4-(4-(1-(4-(1-(6-(3-carboxylato-4-(3-iminio-3H-xanthen-9-yl)benzamido)hexyl)-4,5-dihydro-1H-pyrrol-3-yl)butyl)piperidin-1-ium-4-yl)phenyl)-7-(4-(trifluoromethyl)phenyl)-2-naphthoate from human P2Y14R stably expressed in CHO cells by flow cytometry; type: cell-based; outline: as §1
[3] = Lipophilicity, log D of compound at pH 7.4 incubated for 20 hrs by HPLC analysis; type: physicochemical; details: buffer
[4] = Selectivity ratio, ratio of IC50 for displacement of fluorescent tracer 4-(4-(1-(4-(1-(6-(3-carboxylato-4-(3-iminio-3H-xanthen-9-yl)benzamido)hexyl)-4,5-dihydro-1H-pyrrol-3-yl)butyl)piperidin-1-ium-4-yl)phenyl)-7-(4-(trifluoromethyl)phenyl)-2-naphthoate from mouse P2Y14R stably expressed in human HEK293 cells to IC50 for displacement of fluorescent tracer 4-(4-(1-(4-(1-(6-(3-carboxylato-4-(3-iminio-3H-xanthen-9-yl)benzamido)hexyl)-4,5-dihydro-1H-pyrrol-3-yl)butyl)piperidin-1-ium-4-yl)phenyl)-7-(4-(trifluoromethyl)phenyl)-2-naphthoate from human P2Y14R stably expressed in CHO cells; type: cell-based
[5] = target: T2, P2Y purinoceptor 14 (Mus musculus, UniProt Q9ESG6); test: Displacement of fluorescent tracer 4-(4-(1-(4-(1-(6-(3-carboxylato-4-(3-iminio-3H-xanthen-9-yl)benzamido)hexyl)-4,5-dihydro-1H-pyrrol-3-yl)butyl)piperidin-1-ium-4-yl)phenyl)-7-(4-(trifluoromethyl)phenyl)-2-naphthoate from mouse P2Y14R stably expressed in human HEK293 cells by flow cytometry; type: cell-based
T2 sequence (Q9ESG6 whole entry): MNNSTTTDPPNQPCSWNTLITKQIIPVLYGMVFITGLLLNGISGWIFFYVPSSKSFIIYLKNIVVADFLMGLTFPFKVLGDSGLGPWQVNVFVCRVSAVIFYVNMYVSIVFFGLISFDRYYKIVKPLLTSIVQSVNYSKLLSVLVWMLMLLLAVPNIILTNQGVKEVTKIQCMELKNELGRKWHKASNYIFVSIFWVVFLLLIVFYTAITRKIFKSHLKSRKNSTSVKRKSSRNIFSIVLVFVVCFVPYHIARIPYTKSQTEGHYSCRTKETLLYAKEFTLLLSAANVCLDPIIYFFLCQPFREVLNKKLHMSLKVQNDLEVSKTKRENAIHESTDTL
Outline: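 Whole-cell competitive binding: CHO cells expressing hP2Y14R (or HEK-293 cells expressing mP2Y14R) incubated with AlexaFluor488-labelled antagonist tracer at 20 nM. […] Ki derived by dividing IC50 by 1.72.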

[6] = target: Histamine H1 receptor (Homo sapiens, UniProt P35367); test: Displacement of [3H]-Pyrilamine from human histamine H1 receptor assessed as inhibition constant by radioligand displacement assay
[7] = target: T3, Alpha-1B adrenergic receptor (Homo sapiens, UniProt P35368); test: Displacement of [3H]-Prazosin from human adrenergic alpha1B receptor assessed as inhibition constant by radioligand displacement assay
T3 sequence (P35368 whole entry): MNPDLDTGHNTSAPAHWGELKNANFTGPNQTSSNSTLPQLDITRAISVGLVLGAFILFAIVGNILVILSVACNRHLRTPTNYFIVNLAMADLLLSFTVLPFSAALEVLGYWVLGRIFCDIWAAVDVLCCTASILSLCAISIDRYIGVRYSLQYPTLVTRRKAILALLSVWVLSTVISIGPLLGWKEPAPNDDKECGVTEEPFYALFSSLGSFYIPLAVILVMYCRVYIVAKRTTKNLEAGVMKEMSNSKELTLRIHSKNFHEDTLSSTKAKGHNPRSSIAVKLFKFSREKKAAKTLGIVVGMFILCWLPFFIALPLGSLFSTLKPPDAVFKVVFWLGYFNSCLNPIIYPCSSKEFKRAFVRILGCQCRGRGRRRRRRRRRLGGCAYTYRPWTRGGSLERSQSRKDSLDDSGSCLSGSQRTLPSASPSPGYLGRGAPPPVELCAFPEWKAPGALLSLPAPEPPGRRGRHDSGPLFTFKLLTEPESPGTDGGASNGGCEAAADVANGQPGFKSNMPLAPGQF

[8] = target: 5-hydroxytryptamine receptor 1B (Homo sapiens, UniProt P28222); test: Displacement of [3H]-5-CT from human 5-HT1B receptor assessed as inhibition constant by radioligand displacement assay
[9] = target: Beta-3 adrenergic receptor (Homo sapiens, UniProt P13945); test: Displacement of [125I]-Pindolol from human adrenergic beta3 receptor assessed as inhibition constant by radioligand displacement assay
[10] = target: T4, Muscarinic acetylcholine receptor M5 (Homo sapiens, UniProt P08912); test: Displacement of […] from human muscarinic M5 receptor assessed as inhibition constant by radioligand displacement assay
T4 sequence (P08912 whole entry): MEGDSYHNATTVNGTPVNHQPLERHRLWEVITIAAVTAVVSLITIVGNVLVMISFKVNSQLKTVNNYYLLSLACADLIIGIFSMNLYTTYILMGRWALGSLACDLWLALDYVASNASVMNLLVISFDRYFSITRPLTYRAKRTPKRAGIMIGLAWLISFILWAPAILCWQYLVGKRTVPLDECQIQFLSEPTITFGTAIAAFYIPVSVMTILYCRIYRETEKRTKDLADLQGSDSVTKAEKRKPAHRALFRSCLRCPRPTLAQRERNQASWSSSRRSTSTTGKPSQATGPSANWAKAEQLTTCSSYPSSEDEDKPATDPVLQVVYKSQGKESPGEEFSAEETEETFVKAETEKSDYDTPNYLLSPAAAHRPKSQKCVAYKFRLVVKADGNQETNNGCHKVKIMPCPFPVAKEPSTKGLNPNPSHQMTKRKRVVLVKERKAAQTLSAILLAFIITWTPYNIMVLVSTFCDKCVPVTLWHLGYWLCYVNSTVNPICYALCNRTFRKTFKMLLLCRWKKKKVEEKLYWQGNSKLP

[11] = target: Sigma intracellular receptor 2 (Homo sapiens, UniProt Q5BJF2); test: Displacement of [3H]-DTG from human sigma 2 receptor assessed as inhibition constant by radioligand displacement assay
Sequence of Sigma intracellular receptor 2 (Q5BJF2 whole entry): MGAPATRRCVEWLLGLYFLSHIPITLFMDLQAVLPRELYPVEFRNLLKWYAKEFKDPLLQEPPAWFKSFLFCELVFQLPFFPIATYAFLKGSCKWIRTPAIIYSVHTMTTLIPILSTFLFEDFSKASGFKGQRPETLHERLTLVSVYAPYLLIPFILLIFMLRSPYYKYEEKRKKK

Sequence of Beta-3 adrenergic receptor (P13945 whole entry): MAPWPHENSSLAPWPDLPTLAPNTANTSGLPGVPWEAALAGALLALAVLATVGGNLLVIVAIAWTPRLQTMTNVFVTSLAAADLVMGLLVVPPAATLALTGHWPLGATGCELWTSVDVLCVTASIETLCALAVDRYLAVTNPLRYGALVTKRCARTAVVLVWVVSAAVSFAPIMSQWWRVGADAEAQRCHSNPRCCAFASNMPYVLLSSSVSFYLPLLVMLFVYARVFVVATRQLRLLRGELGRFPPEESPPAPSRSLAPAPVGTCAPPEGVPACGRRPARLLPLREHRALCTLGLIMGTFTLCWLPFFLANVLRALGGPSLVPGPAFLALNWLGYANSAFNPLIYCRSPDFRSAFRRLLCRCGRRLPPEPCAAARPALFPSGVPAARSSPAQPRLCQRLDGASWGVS
Sequence of Histamine H1 receptor (P35367 whole entry): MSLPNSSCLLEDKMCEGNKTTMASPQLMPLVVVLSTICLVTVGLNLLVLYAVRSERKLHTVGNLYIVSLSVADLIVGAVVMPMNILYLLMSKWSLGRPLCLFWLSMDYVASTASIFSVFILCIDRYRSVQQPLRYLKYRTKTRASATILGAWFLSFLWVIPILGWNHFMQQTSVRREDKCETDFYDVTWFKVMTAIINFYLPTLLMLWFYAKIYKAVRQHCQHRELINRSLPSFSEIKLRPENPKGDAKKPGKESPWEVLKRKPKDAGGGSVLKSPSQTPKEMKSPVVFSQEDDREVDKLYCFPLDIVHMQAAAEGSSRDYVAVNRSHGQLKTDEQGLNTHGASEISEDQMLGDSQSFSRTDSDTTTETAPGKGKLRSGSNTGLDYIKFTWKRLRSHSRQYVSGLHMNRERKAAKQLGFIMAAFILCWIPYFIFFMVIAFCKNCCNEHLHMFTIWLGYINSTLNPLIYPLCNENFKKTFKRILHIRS
Sequence of 5-hydroxytryptamine receptor 1B (P28222 whole entry): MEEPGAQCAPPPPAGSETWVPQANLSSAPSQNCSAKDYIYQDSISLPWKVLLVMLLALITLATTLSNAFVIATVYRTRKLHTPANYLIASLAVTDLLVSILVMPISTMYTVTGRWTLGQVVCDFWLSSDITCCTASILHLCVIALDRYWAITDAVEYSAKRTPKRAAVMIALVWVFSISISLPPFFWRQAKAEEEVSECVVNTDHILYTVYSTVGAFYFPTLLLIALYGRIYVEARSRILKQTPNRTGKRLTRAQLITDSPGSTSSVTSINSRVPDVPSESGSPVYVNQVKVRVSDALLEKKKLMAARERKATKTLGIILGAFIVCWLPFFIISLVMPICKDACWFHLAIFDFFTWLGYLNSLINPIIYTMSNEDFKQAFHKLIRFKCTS

Row | Compound | Ki [1] [nM] | IC50 [2] [nM] | logD at 20 h [3] | other results
1 | CN(C)C(=O)COC(=O)c1cc(-c2ccc([C@]3(O)[C@@H]4CNC[C@H]3C4)cc2)c2ccc(-c3ccc(C(F)(F)F)cc3)cc2c1 | 2800 | 4810 |  | 
2 | O=C(O)c1cc(-c2ccc(C3(O)CCCNCCC3)cc2)c2ccc(-c3ccc(C(F)(F)F)cc3)cc2c1 | 1030 |  |  | 
3 | COC1(c2ccc(-c3cc(C(=O)O)cc4cc(-c5ccc(C(F)(F)F)cc5)ccc34)cc2)CC2(CNC2)C1 | 27 | 46.5 | 1.8 | 
4 | NCCCCCCn1cc(CCCCN2CCC(c3ccc(-c4cc(C(=O)O)cc5cc(-c6ccc(C(F)(F)F)cc6)ccc45)cc3)CC2)nn1 | 67.4 | 116 |  | 
5 | O=C(O)c1cc(-c2ccc(C3(O)CC4(CNC4)C3)cc2)c2ccc(-c3ccc(C(F)(F)F)cc3)cc2c1 | 12.1 |  | 0.81 | 
6 | O=C(O)c1cc(-c2ccc(C3=C[C@H]4CNC[C@@H]4C3)cc2)c2ccc(-c3ccc(C(F)(F)F)cc3)cc2c1 (racemic) | 9.65 |  | 2.2 | Ratio IC50 [4]: 0.336; IC50 [5]: 5.57 nM
7 | O=C(O)c1cc(-c2ccc(C3CC4(CNC4)C3)cc2)c2ccc(-c3ccc(C(F)(F)F)cc3)cc2c1 | 27.1 |  | 1.9 | 
8 | O=C(O)c1cc(-c2ccc(C3CCNC3)cc2)c2ccc(-c3ccc(C(F)(F)F)cc3)cc2c1 (racemic) |  |  | 1.6 | 
9 | CC(C)(C)OC(=O)NCCCCCCn1cc(CCCCN2CCC(c3ccc(-c4cc(C(=O)O)cc5cc(-c6ccc(C(F)(F)F)cc6)ccc45)cc3)CC2)nn1 | 247 | 424 |  | 
10 | O=C(O)c1cc(-c2ccc(C3=CC4(CNC4)C3)cc2)c2ccc(-c3ccc(C(F)(F)F)cc3)cc2c1 | 5.63 |  | 1.9 | Ki [6]: 5600 nM; Ratio IC50 [4]: 1.64; Ki [7]: 7300 nM; Ki [8]: 6700 nM; IC50 [5]: 15.9 nM; Ki [9]: 6800 nM; Ki [10]: 5000 nM; Ki [11]: 2200 nM

From ChEMBL document CHEMBL5331128, “Alicyclic Ring Size Variation of 4-Phenyl-2-naphthoic Acid Derivatives as P2Y14 Receptor Antagonists” (J Med Chem, 2023)
